{"source": "ChEMBL document CHEMBL4028854", "about": "“Iminothioethers as Hydrogen Sulfide Donors: From the Gasotransmitter Release to the Vascular Effects” (J Med Chem, 2017)", "key": {"Thoracic aorta [1]": {"test_system": "Thoracic aorta", "test": "Vasorelaxing effect in endothelium-denuded Wistar rat thoracic aorta ring assessed as reduction in KCl-induced contractile tone at 1 mM relative to KCl", "format": "functional"}, "Heart": {"test_system": "Heart", "test": "Protection against angiotensin2-induced reduction in coronary flow in Langendorff perfused Wistar rat heart assessed as increase in coronary flow at 300 uM after 20 mins relative to control", "format": "functional", "design": "scale not given: the % may be the effect or the level left", "summary_of_the_method": "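Langendorff-perfused hearts were equilibrated for 20 min. Coronary spasm was induced with angiotensin II 0.1 µM, kept in the perfusate throughout. Compound (300 µM) or vehicle was then added to the perfusate for 20 min. Coronary flow was expressed as % of the mean of three basal readings. Hearts from 6-9 animals/group; mean ± SE.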"}, "Rattus norvegicus": {"test_system": "Rattus norvegicus", "test": "Antihypertensive activity in Wistar rat model of L-NAME-induced hypertension assessed as decrease in basal systolic blood pressure at 133 umol/kg, ip measured at 5 mins interval for 30 mins relative to control", "format": "functional", "design": "scale not given: the % may be the effect or the level left", "summary_of_the_method": "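Male 12-week-old normotensive Wistar rats (250 g), anaesthetized with sodium thiopental 60 mg/Kg. Tails warmed under an IR lamp for 15 min, and systolic pressure read by tail-cuff. Baseline taken, then L-NAME 100 mg/Kg i.p. given and pressure monitored 20 min. Test agent given i.p. in DMSO vehicle (0.33 ml/Kg). Read-outs taken every 5 min over 30 min and averaged, as % of the L-NAME-raised Psys. 6 rats/group.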"}, "[2]": {"test": "Drug metabolism in HSMC assessed as H2S release at 1 mM by WSP1 dye based spectrofluorometric method", "format": "ADME, cell-based", "conditions": "human, 1000 µM, TDE = time-dependent effect", "summary_of_the_method": "(§1)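 Human aortic smooth muscle cells were seeded on gelatin-coated slides (30000/well). After 24 h they were loaded with WSP-1 (100 µM) for 30 min, and the supernatant was replaced by compound in HEPES standard buffer (pH 7.4). Fluorescence (λ 465-515 nm) was followed for 1 h and expressed as fluorescence index. Reference donor was used at 300 µM. Data are mean ± SE.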"}, "Thoracic aorta [3]": {"test_system": "Thoracic aorta", "test": "Vasorelaxing effect in endothelium-denuded Wistar rat thoracic aorta ring assessed as reduction in KCl-induced contractile tone", "format": "functional, tissue-based"}, "HSMC [4]": {"test_system": "HSMC", "test": "Induction of intracellular cGMP level in HSMC at 300 uM after 20 mins by ELISA", "format": "functional, cell-based", "conditions": "Homo sapiens"}, "[5]": {"test": "Drug metabolism in HSMC assessed as H2S release at 300 uM by WSP1/propidium iodide staining based fluorescence microscopic method", "format": "ADME, cell-based", "conditions": "human", "summary_of_the_method": "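HASMCs on gelatine-coated culture slides were loaded with 100 µM WSP-1 for 30 min, then incubated with compound in HEPES-buffered saline for 1 h. Cells were washed, fixed in Bouin solution for 10 min, washed twice and counterstained with propidium iodide for nuclei. Green WSP-1 fluorescence was examined by fluorescence microscopy.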"}, "[6]": {"test": "Induction of membrane hyperpolarization in HSMC at 1 mM measured every 2.5 mins for 40 mins by DiBac4(3) dye based spectrofluorometric method relative to NS1619", "format": "functional, Homo sapiens", "summary_of_the_method": "(§2)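 Human aortic smooth muscle cells were grown in Medium 231 with SMGS at 37 °C, 5% CO2, and seeded at 72×10^3/well on gelatin 24 h before use. Cells were loaded 1 h with DiBac4(3) 2.5 µM in HEPES buffer, pH 7.4, at room temperature. Fluorescence (ex 488/em 520 nm) was read every 2.5 min for 40 min. (Ft-F0)/F0 was calculated, and AUC expressed as % of the NS1619 10 µM response. Six experiments ×6 replicates.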"}, "[7]": {"test": "Induction of intracellular cGMP level in sodium nitroprusside pretreated HSMC at 300 uM after 20 mins by ELISA (reference value: 0.446 +/- 0.005 pmol/ml)", "format": "functional, Homo sapiens"}, "HSMC [8]": {"test_system": "HSMC", "test": "Induction of membrane hyperpolarization in HSMC measured every 2.5 mins for 40 mins by DiBac4(3) dye based spectrofluorometric method", "format": "functional, cell-based", "conditions": "Homo sapiens", "summary_of_the_method": "as §2"}, "HSMC [9]": {"test_system": "HSMC", "test": "Induction of membrane hyperpolarization in HSMC at 10 uM measured every 2.5 mins for 40 mins by DiBac4(3) dye based spectrofluorometric method", "format": "functional, cell-based", "conditions": "Homo sapiens", "summary_of_the_method": "as §2"}, "[10]": {"test": "Drug metabolism in HSMC assessed as H2S release at 300 uM by WSP1 dye based spectrofluorometric method", "format": "ADME, cell-based", "conditions": "human", "summary_of_the_method": "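HASMCs seeded at 30000/well on gelatine-coated culture slides; after 24 h, loaded with 100 µM WSP-1 for 30 min. Dye solution replaced by compound in HEPES-buffered saline, pH 7.4, without added thiols. H2S-evoked fluorescence (λ 465–515 nm) was read by spectrofluorometer over 1 h and expressed as fluorescence index.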"}, "[11]": {"test": "Drug metabolism in HSMC assessed as H2S release by measuring increase in fluorescence intensity at 1 mM after 1 hr by WSP1 dye based spectrofluorometric method relative to DADS", "format": "ADME, cell-based", "conditions": "human, 1000 µM", "summary_of_the_method": "as §1"}, "[12]": {"test": "Cytotoxicity in HSMC assessed as cell damage at 300 uM by propidium iodide staining based fluorescence microscopic method", "conditions": "human", "summary_of_the_method": "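WSP-1-loaded human aortic smooth muscle cells were incubated with compound for 1 h. Cells were then washed, fixed in Bouin solution for 10 min, and washed twice. Nuclei were stained with propidium iodide, and slides were examined by fluorescence microscopy.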"}}, "note": "Active and inactive are the calls of the source. The rule behind the calls is not given here.", "data": [{"smiles": "N=C(SCc1ccc2ccccc2c1)c1cccs1", "values": [{"measurement": "Emax at 1000 µM", "setting": "Thoracic aorta [1]", "result": 20.4, "unit": "%"}]}, {"smiles": "COc1ccc(C(=N)SCc2ccccc2)cc1", "values": [{"measurement": "Activity", "setting": "Heart", "result": "<=165%"}, {"measurement": "Activity", "setting": "Rattus norvegicus", "result": 36, "unit": "%"}, {"measurement": "Drug metabolism", "setting": "[2]", "result": "Tde"}, {"measurement": "IC50", "setting": "Thoracic aorta [3]", "result": 257, "unit": "µM"}, {"measurement": "Activity", "setting": "HSMC [4]", "result": "inactive"}, {"measurement": "Drug metabolism", "setting": "[5]", "result": "Metabolite_Detected"}, {"measurement": "Activity", "setting": "[6]", "result": 149, "unit": "%"}, {"measurement": "Activity", "setting": "[7]", "result": 0.489, "unit": "pmol/mL"}, {"measurement": "Emax at 1000 µM", "setting": "Thoracic aorta [1]", "result": 89.9, "unit": "%"}, {"measurement": "Activity", "setting": "HSMC [8]", "result": "Dose-dependent effect"}]}, {"smiles": "S=C(NCc1ccccc1)c1cccs1", "values": [{"measurement": "IC50", "setting": "Thoracic aorta [3]", "result": 240, "unit": "µM"}, {"measurement": "Emax at 1000 µM", "setting": "Thoracic aorta [1]", "result": 91.7, "unit": "%"}]}, {"smiles": "N=C(SCc1ccccc1)c1ccc(O)cc1", "values": [{"measurement": "IC50", "setting": "Thoracic aorta [3]", "result": 490, "unit": "µM"}, {"measurement": "Emax at 1000 µM", "setting": "Thoracic aorta [1]", "result": 82.1, "unit": "%"}]}, {"smiles": "O=c1[nH]c2cc(C(F)(F)F)ccc2n1-c1cc(C(F)(F)F)ccc1O", "values": [{"measurement": "Activity", "setting": "HSMC [9]", "result": "Active"}]}, {"smiles": "N=C(SCc1ccccc1)c1ccccc1", "values": [{"measurement": "IC50", "setting": "Thoracic aorta [3]", "result": 427, "unit": "µM"}, {"measurement": "Emax at 1000 µM", "setting": "Thoracic aorta [1]", "result": 86.5, "unit": "%"}]}, {"smiles": "C=CCSSCC=C", "note": "[DIALLYLDISULFIDE]", "values": [{"measurement": "Activity", "setting": "Rattus norvegicus", "result": 39, "unit": "%"}, {"measurement": "Drug metabolism", "setting": "[5]", "result": "Metabolite_Detected"}, {"measurement": "Drug metabolism", "setting": "[10]", "result": "Metabolite_Detected"}, {"measurement": "Emax at 1000 µM", "setting": "Thoracic aorta [1]", "result": 41.7, "unit": "%"}]}, {"smiles": "N=C(SCc1ccccc1)c1cccs1", "values": [{"measurement": "IC50", "setting": "Thoracic aorta [3]", "result": 263, "unit": "µM"}, {"measurement": "Emax at 1000 µM", "setting": "Thoracic aorta [1]", "result": 89.9, "unit": "%"}]}, {"smiles": "S=C(NCc1ccccc1)c1ccccc1", "values": [{"measurement": "IC50", "setting": "Thoracic aorta [3]", "result": 162, "unit": "µM"}, {"measurement": "Emax at 1000 µM", "setting": "Thoracic aorta [1]", "result": 92.7, "unit": "%"}]}, {"smiles": "Oc1ccc(C(=S)NCc2ccccc2)cc1", "values": [{"measurement": "IC50", "setting": "Thoracic aorta [3]", "result": 347, "unit": "µM"}, {"measurement": "Emax at 1000 µM", "setting": "Thoracic aorta [1]", "result": 88.2, "unit": "%"}]}, {"smiles": "COc1ccc(C(=S)NCc2ccccc2)cc1", "values": [{"measurement": "IC50", "setting": "Thoracic aorta [3]", "result": 129, "unit": "µM"}, {"measurement": "Emax at 1000 µM", "setting": "Thoracic aorta [1]", "result": 96.8, "unit": "%"}]}, {"smiles": "N=C(Sc1ccccc1)c1cccs1", "values": [{"measurement": "Activity", "setting": "Heart", "result": "inactive"}, {"measurement": "Activity", "setting": "Rattus norvegicus", "result": "inactive"}, {"measurement": "Drug metabolism", "setting": "[2]", "result": "Tde"}, {"measurement": "fold change (FC)", "setting": "[11]", "result": 50}, {"measurement": "IC50", "setting": "Thoracic aorta [3]", "result": 631, "unit": "µM"}, {"measurement": "Activity", "setting": "HSMC [4]", "result": "inactive"}, {"measurement": "Activity", "setting": "[6]", "result": 36, "unit": "%"}, {"measurement": "Activity", "setting": "[7]", "result": 0.667, "unit": "pmol/mL"}, {"measurement": "Activity", "setting": "[12]", "result": "Toxic"}, {"measurement": "Emax at 1000 µM", "setting": "Thoracic aorta [1]", "result": 99.7, "unit": "%"}, {"measurement": "Activity", "setting": "HSMC [8]", "result": "Dose-dependent effect"}]}]}
